Shown is part of a subset that was picked to be rich in hits.
KDM4C inh: inhibitors of GASC-1 (KDM4C) histone demethylase, primary screen, biochemical, single concentration HTS; Lysine-specific demethylase 4C (Homo sapiens), Q9H3R0; GST-KDM4C 2-372, H3K9me3 peptide, LANCE TR-FRET; inhibition, % at 12.5 µM; 0.15% of 96,000 active;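 active means mean replicate inhibition above about 25%, with at least 55% of replicates also reaching it, limit read from the data, passing the limit was not always enough; inconclusive means only one of those two conditions met; inactive means neither condition met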
Target sequence (Q9H3R0 2-372 limits assumed): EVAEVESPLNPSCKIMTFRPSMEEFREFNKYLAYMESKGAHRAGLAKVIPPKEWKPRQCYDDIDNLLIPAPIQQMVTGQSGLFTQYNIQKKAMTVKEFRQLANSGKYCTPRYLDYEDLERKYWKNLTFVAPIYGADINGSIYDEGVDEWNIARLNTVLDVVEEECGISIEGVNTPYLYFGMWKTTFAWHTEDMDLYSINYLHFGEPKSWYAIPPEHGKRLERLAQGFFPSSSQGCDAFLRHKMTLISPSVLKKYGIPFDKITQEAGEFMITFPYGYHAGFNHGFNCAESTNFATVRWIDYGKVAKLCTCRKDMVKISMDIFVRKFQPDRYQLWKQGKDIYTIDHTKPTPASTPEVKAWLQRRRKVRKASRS
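Material: N-terminal GST-fused human GASC-1 (KDM4C) fragment, residues 2-372. Input: 10 nM enzyme. Incubation: enzyme reaction 30 min, then detection 60 min, both room temperature. Doses: one test concentration per compound. Read-out basis: inhibition from TR-FRET ratio decrease. Detection: LANCE TR-FRET, excitation 340 nm, emissions 618 and 671 nm.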
IDH1 R132H inh: inhibitors of IDH1 R132H reductase, primary screen, biochemical, plate reader, single point; inhibition, % at 10 µM; AID 624101, 2012; 0.18% of 70,000 active; Isocitrate dehydrogenase [NADP] cytoplasmic (Homo sapiens), O75874; diaphorase/resazurin fluorescence, 60 min; in the data active means inhibition above about 34%; inconclusive means no clear call, values can overlap the other calls; inactive means below about 11%
Target sequence (O75874 whole entry R132H): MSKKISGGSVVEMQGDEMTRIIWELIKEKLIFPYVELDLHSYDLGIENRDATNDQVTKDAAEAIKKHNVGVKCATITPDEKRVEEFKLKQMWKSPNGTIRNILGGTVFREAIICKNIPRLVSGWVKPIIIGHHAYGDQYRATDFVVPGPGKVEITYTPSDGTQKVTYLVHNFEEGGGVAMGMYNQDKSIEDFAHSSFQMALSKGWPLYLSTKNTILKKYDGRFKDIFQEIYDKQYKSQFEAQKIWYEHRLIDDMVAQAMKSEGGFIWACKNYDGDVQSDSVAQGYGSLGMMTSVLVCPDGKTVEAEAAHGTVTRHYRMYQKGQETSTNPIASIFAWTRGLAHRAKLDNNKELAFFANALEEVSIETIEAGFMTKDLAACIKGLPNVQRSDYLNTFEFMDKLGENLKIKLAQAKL
T cruzi growth-1: T. cruzi intracellular proliferation inhibitors, primary screen, cell-based, beta-gal Tulahuen parasites, NIH3T3 host, luminescence; T. cruzi beta-gal in NIH3T3, GalScreen luminescence, 90 h; inhibition, % at 8.34 µM; 5.9% of 77,000 active; AID 624255, 2012;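 active means mean inhibition above about 93%, with at least 55% of replicates each passing it, limit read from the data, passing the limit was not always enough; inconclusive means only one of those two conditions holds; inactive means neither condition holds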
T cruzi growth-2: T. cruzi intracellular proliferation inhibitors, confirmation, cell-based, NIH3T3 host, beta-gal parasite, luminescence, cherry-pick. shares compounds with T cruzi growth-1. T. cruzi beta-gal in NIH3T3, GalScreen luminescence, 90 h. inhibition, % at 8.35 µM. 72% of 5,600 active. AID 651739, 2012;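 active means mean replicate inhibition above about 95% and at least 55% of replicates individually reaching it, limit read from the data; inconclusive means only one of the two criteria is met; inactive means neither criterion is met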
T cruzi growth-3: inhibitors of intracellular T. cruzi replication, confirmation, NIH3T3 host cells, beta-gal parasites, cherry-pick, set 2 | 21% of 5,600 active | shares compounds with T cruzi growth-1 | inhibition, % at 2.09 µM | T. cruzi beta-gal in NIH3T3, GalScreen luminescence, 90 h;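 active means mean inhibition above about 95%, with at least 55% of replicates also reaching it, limit read from the data; inconclusive means meets just one of the two conditions; inactive means meets neither condition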
NIH3T3 tox: cytotoxicity in mouse NIH/3T3 fibroblasts, confirmation, cytotoxicity control for T. cruzi proliferation inhibitor project, cell-based, cherry-pick, single point. 14% of 5,600 active. shares compounds with T cruzi growth-1. NIH/3T3 viability, CellTiter-Glo ATP luminescence, 90 h. cytotoxicity (signal decrease), % at 8.35 µM;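 active means mean signal decrease across replicates above about 35% based on untreated-well scatter, with enough replicates individually passing, limit read from the data; inconclusive means no rule stated though some were filed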
3T3 cytotox 2: NIH/3T3 fibroblast cytotoxicity, confirmation, cytotoxicity control, cell-based, cherry-pick, single point, set 2; 56% of 5,600 active; inhibition, % at 24.9 µM; NIH/3T3 viability, CellTiter-Glo ATP luminescence, 90 h; AID 651744, 2012; shares compounds with T cruzi growth-1;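 active means mean loss of cell viability signal at or above a set limit, and enough replicates individually reaching it; inconclusive means meets only the mean limit or only the replicate share; inactive means meets neither condition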
Of the large screens only hits and unclear results are named; the others gave an inactive call (follow-up assays come after a bar, where shown); ! = not active in a repeat.

Cc1noc(C)c1NC(=O)Nc1ccc2c(c1)C(=O)N([C@H](C)CO)C[C@@H](C)[C@H](CN(C)Cc1ccc(C(F)(F)F)cc1)OCCCC[C@H](C)O2	T cruzi growth-1 inconclusive | T cruzi growth-2 114.5 | T cruzi growth-3 inactive | NIH3T3 tox inactive | 3T3 cytotox 2 68.6
C[C@@H]1CN([C@@H](C)CO)S(=O)(=O)c2ccc(C3=CCCC3)cc2O[C@@H]1CN(C)C(=O)Nc1ccc2c(c1)OCO2	none
Cc1nnc(SCc2nnnn2-c2ccccc2)[nH]c1=O	none (no result: KDM4C inh, T cruzi growth-1)
Cc1ccc(C(=O)Nc2cccc(OC(=O)c3cc(S(=O)(=O)N4CCCCC4)ccc3Cl)c2)cc1	none (no result: KDM4C inh, T cruzi growth-1)
CCC(=O)N(C)C[C@H]1Oc2cc(C#CCN(C)C)ccc2S(=O)(=O)N([C@@H](C)CO)C[C@@H]1C	T cruzi growth-1 101.9 | T cruzi growth-2 103.6 | T cruzi growth-3 inconclusive | NIH3T3 tox inactive | 3T3 cytotox 2 inactive
C[C@H](CO)N1C[C@H](C)[C@@H](CN(C)S(=O)(=O)c2ccccc2)OCCCC[C@H](C)Oc2ccc(NC(=O)Cc3ccccc3)cc2C1=O	none (no result: IDH1 R132H inh, T cruzi growth-1)
O=C(Nc1ccccc1)N1CCCCN2[C@H](CO)[C@H](c3ccc(-c4ccccc4F)cc3)[C@@H]2C1	T cruzi growth-1 101 (no result: IDH1 R132H inh) | T cruzi growth-2 111 | T cruzi growth-3 inactive | NIH3T3 tox inactive | 3T3 cytotox 2 inactive
CC(C)NC[C@H]1[C@H](c2ccc(C3=CCCCC3)cc2)[C@@H](CO)N1C(=O)NC(C)C	T cruzi growth-1 98 (no result: IDH1 R132H inh) | T cruzi growth-2 104 | T cruzi growth-3 inactive | NIH3T3 tox inactive | 3T3 cytotox 2 104
C[C@@H]1CCCCO[C@H](CN(C)C(=O)Nc2ccc(F)cc2)[C@H](C)CN([C@@H](C)CO)C(=O)c2cc(NC(=O)C3CCCCC3)ccc2O1	T cruzi growth-1 inconclusive | T cruzi growth-2 97 | T cruzi growth-3 inactive | NIH3T3 tox inactive | 3T3 cytotox 2 inactive
Cc1sc(NC(=O)c2cnccn2)c(C(N)=O)c1-c1ccccc1	none (no result: KDM4C inh, T cruzi growth-1)
COc1ccc(C#Cc2ccc([C@H]3[C@H](CO)N4CCCCN(C(=O)c5ccncc5)C[C@@H]34)cc2)cc1	T cruzi growth-1 116 (no result: IDH1 R132H inh) | T cruzi growth-2 114 | T cruzi growth-3 inactive | NIH3T3 tox inactive | 3T3 cytotox 2 97
COc1ccc(OC)c(N(CC(=O)Nc2ccc(F)c(F)c2)S(C)(=O)=O)c1	none (no result: KDM4C inh, T cruzi growth-1)
CCC(Sc1nnc2c3ccccc3n(C)c2n1)C(=O)Nc1cccc2ccccc12 (centres undefined)	none (no result: KDM4C inh, T cruzi growth-1)
COc1ccc(NC(=O)Nc2ccc3c(c2)[C@H]2C[C@H](CC(=O)NCCc4ccccc4)O[C@H](CO)[C@H]2O3)cc1	T cruzi growth-1 149 | T cruzi growth-2 109 | T cruzi growth-3 inactive | NIH3T3 tox inactive | 3T3 cytotox 2 inactive
N#C[C@@H]1[C@@H](c2ccc(-c3ccccc3)cc2)[C@@H](CO)N1C(=O)Cc1ccncc1	none
C=CCNC(=O)[C@@H]1[C@H]2C(=O)O[C@H](c3ccccc3)[C@H](c3ccccc3)N2[C@H](c2ccccc2OCCO)[C@@]12C(=O)Nc1ccc(C#CCC(C(=O)OC)C(=O)OC)cc12	none (no result: KDM4C inh, T cruzi growth-1)
Cc1cccc(NC(c2ccc([N+](=O)[O-])cc2)c2ccc3ccc(C)nc3c2O)n1 (centres undefined)	none (no result: KDM4C inh, T cruzi growth-1)
C[C@@H]1CN([C@H](C)CO)S(=O)(=O)c2ccc(-c3cncnc3)cc2O[C@H]1CN(C)Cc1cncnc1	none
CC(=O)COc1cc(OCC(C)=O)c2c(C)cc(=O)oc2c1	none (no result: KDM4C inh, T cruzi growth-1)
O=C(CSc1n[nH]c(-c2ccc(Cl)cc2)n1)Nc1ccccc1Cl	none (no result: KDM4C inh, T cruzi growth-1)
COc1cc(NC(=O)CCC(=O)O)ccc1NC(C)=O	none (no result: KDM4C inh, T cruzi growth-1)
C[C@@H]1CN([C@@H](C)CO)C(=O)c2cc(N(C)C)ccc2O[C@@H](C)CCCCO[C@@H]1CN(C)Cc1ccc(C(F)(F)F)cc1	none
C/C=C/c1ccc2c(c1)O[C@H](CN(C)Cc1cccnc1)[C@@H](C)CN([C@@H](C)CO)S2(=O)=O	T cruzi growth-1 114.4 | T cruzi growth-2 102.8 | T cruzi growth-3 105.2 | NIH3T3 tox inactive | 3T3 cytotox 2 54.1
C[C@@H]1CCCCO[C@@H](CN(C)Cc2ccc(C(F)(F)F)cc2)[C@H](C)CN([C@H](C)CO)C(=O)c2cc(NC(=O)Nc3ccc(F)cc3)ccc2O1	T cruzi growth-1 110.1 (no result: IDH1 R132H inh) | T cruzi growth-2 inactive | T cruzi growth-3 107.5 | NIH3T3 tox inactive | 3T3 cytotox 2 57.3
Cc1ccc2oc(-c3cc(NC(=O)COc4ccccc4)ccc3Cl)nc2c1	none (no result: KDM4C inh, T cruzi growth-1)
OC[C@@H]1[C@@H](c2ccc(/C=C/c3ccccc3)cc2)[C@@H]2CN(Cc3cncnc3)CCCCN12	none (no result: IDH1 R132H inh)
COc1ccccc1S(=O)(=O)N(C)C[C@H]1Oc2ncc(-c3ccc(C)cc3)cc2C(=O)N([C@H](C)CO)C[C@@H]1C	T cruzi growth-1 98.7 | T cruzi growth-2 99.3 | T cruzi growth-3 inactive | NIH3T3 tox 63.8 | 3T3 cytotox 2 36.9
c1ccc(Cn2c(SCCN3CCOCC3)nc3ccccc32)cc1	none (no result: KDM4C inh, T cruzi growth-1)
COc1ccc(NC(=O)Nc2ccc3c(c2)C(=O)N([C@H](C)CO)C[C@H](C)[C@@H](CN(C)S(=O)(=O)c2ccc(Cl)cc2)OCCCC[C@H](C)O3)cc1	T cruzi growth-1 115 | T cruzi growth-2 104 | T cruzi growth-3 inactive | NIH3T3 tox inactive | 3T3 cytotox 2 inactive
COCc1ccccc1Cn1cnc2ccccc21	none (no result: KDM4C inh, T cruzi growth-1)
COc1ccc(S(=O)(=O)N2CC[C@@H]3[C@H](CO)Nc4ccc(-c5ccc(C#N)cc5)cc4[C@@H]32)cc1	T cruzi growth-1 109 (no result: IDH1 R132H inh) | T cruzi growth-2 101 | T cruzi growth-3 103 | NIH3T3 tox 42 | 3T3 cytotox 2 49
Cc1ccc(-n2c(SCC(=O)c3ccc(Cl)cc3)nnc2-c2ccco2)cc1	none (no result: KDM4C inh, T cruzi growth-1)
CC=Cc1ccc2n(c1=O)C[C@H]1[C@H](CO)[C@@H](C(=O)NCCc3ccccc3)[C@@H]2N1C (mixture of isomers)	none (no result: IDH1 R132H inh)
CCC(=O)NC[C@H]1[C@@H](c2ccc(C3=CCCC3)cc2)[C@H](CO)N1C(C)=O	T cruzi growth-1 101 (no result: IDH1 R132H inh) | T cruzi growth-2 inactive | T cruzi growth-3 inactive | NIH3T3 tox inactive | 3T3 cytotox 2 inactive
C[C@@H]1CCCCO[C@@H](CN(C)Cc2ccc3c(c2)OCO3)[C@H](C)CN([C@H](C)CO)C(=O)c2cc(NS(=O)(=O)c3ccc(F)cc3)ccc2O1	none
CCCNC(=O)C[C@@H]1C[C@H]2c3cc(NC(=O)Nc4ccc(OC)cc4)ccc3O[C@H]2[C@H](CO)O1	none

Screening results deposited in PubChem by Broad Institute.
